Assays:
ABCG2 [1] = biological target: T1, ABCG2 (Homo sapiens, UniProt Q9UNQ0); assay: Activation of human ABCG2-mediated ATPase activity preincubated for 2 mins followed by ATP addition at 2.5 M and measured after 20 mins by colorimetric assay relative to control; design: dose or concentration left out as unconfirmed; conditions: read-out: Activity
T1 sequence (Q9UNQ0 whole entry): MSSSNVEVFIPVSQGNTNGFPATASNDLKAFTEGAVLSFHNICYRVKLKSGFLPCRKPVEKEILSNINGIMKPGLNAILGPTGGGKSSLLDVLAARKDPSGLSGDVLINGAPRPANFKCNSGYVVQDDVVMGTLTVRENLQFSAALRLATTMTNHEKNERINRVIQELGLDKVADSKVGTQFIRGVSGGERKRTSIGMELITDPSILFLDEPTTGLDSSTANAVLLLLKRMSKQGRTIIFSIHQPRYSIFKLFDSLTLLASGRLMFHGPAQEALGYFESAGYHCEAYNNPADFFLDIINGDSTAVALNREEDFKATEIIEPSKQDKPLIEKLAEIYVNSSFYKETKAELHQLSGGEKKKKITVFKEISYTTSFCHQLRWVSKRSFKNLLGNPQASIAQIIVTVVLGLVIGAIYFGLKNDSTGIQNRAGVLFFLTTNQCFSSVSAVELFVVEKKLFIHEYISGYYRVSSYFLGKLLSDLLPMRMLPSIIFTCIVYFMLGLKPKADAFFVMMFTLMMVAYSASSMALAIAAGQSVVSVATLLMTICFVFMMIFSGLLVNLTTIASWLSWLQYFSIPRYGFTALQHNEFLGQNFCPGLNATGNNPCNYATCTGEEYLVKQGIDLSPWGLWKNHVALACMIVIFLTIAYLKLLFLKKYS
How it was run: (§1)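 Total membrane vesicles from High-Five insect cells expressing human ABCG2 (hypotonic lysis, differential centrifugation), 10 μg protein/tube, in MES-Tris pH 6.8 buffer with KCl, MgCl2, NaN3, EGTA, ouabain, DTT. Compound in DMSO added ± sodium orthovanadate (0.3 mM), DMSO control. Preincubated 2 min at 37°C, then 5 mM ATP, 20 min. SDS stop, Pi measured colorimetrically. Three independent experiments in duplicate, mean ± SE.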

ABCG2 [2] = biological target: T1, ABCG2; assay: Activation of human ABCG2-mediated ATPase activity preincubated for 2 mins followed by ATP addition at 2.5 uM and measured after 20 mins by colorimetric assay relative to control; conditions: read-out: Activity; how it was run: as §1
ABCG2 [3] = biological target: T1, ABCG2; assay: Activation of human ABCG2-mediated ATPase activity preincubated for 2 mins followed by ATP addition at 10 uM and measured after 20 mins by colorimetric assay relative to control; conditions: read-out: Activity; how it was run: as §1
[4] = biological target: T2, Broad substrate specificity ATP-binding cassette transporter ABCG2 (Homo sapiens, UniProt Q9UNQ0); assay: Activation of human ABCG2-mediated ATPase activity preincubated for 2 mins followed by ATP addition and measured after 20 mins by colorimetric assay; how it was run: as §1
T2 sequence (Q9UNQ0 whole entry): T1 sequence (Q9UNQ0 whole entry)

ABCG2 [5] = biological target: T1, ABCG2; assay: Inhibition of human ABCG2 in human R5 cells assessed as inhibition of mitoxantrone efflux at 10 uM measured by flow cytometric analysis relative to control; type: cell-based; conditions: probe mitoxantrone
How it was run: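 HEK293 cells transfected with full-length ABCG2 (R-5) or empty pcDNA vector, grown in MEM with 10% FBS and 2 mg/ml G418. Cells incubated in IMDM with 5% FBS, 5 μM mitoxantrone (final) ± compound, 37°C for 45 min. Washed in cold IMDM, resuspended in cold PBS with 1% BSA, read by flow cytometry.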

ABCG2 [6] = biological target: T1, ABCG2; assay: Activation of human ABCG2-mediated ATPase activity preincubated for 2 mins followed by ATP addition at 10 M and measured after 20 mins by colorimetric assay relative to control; design: dose or concentration left out as unconfirmed; conditions: read-out: Activity; how it was run: as §1
ABCG2 [7] = biological target: T1, ABCG2; assay: Activation of human ABCG2-mediated ATPase activity preincubated for 2 mins followed by ATP addition at 100 nM and measured after 20 mins by colorimetric assay relative to control; conditions: read-out: Activity; how it was run: as §1
Adenosine receptor A3 = biological target: T3, Adenosine receptor A3 (Homo sapiens, UniProt P0DMS8); assay: Binding affinity towards human adenosine A3 receptor
T3 sequence (P0DMS8 whole entry): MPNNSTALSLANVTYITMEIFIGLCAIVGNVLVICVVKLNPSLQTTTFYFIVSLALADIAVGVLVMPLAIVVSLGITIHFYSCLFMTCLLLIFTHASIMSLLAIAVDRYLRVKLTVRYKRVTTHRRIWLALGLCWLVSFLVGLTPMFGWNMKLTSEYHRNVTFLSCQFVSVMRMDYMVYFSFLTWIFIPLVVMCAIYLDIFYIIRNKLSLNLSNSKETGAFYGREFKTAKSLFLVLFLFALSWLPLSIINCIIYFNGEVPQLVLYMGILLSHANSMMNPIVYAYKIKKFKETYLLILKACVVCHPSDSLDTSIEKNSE

ABCG2 [8] = biological target: T1, ABCG2; assay: Inhibition of human ABCG2-mediated ATPase activity preincubated for 2 mins followed by ATP addition at 2.5 uM and measured after 20 mins by colorimetric assay relative to control; how it was run: as §1
ABCG2 [9] = biological target: T1, ABCG2; assay: Inhibition of human ABCG2-mediated ATPase activity preincubated for 2 mins followed by ATP addition at 10 uM and measured after 20 mins by colorimetric assay relative to control; how it was run: as §1
[10] = biological target: T2, Broad substrate specificity ATP-binding cassette transporter ABCG2; assay: Inhibition of human ABCG2-mediated ATPase activity preincubated for 2 mins followed by ATP addition and measured after 20 mins by colorimetric assay; how it was run: as §1
ABCG2 [11] = biological target: T1, ABCG2; assay: Effect on human ABCG2 transporter preincubated for 2 mins followed by ATP addition assessed as basal ATPase activity at 10 uM and measured after 20 mins by colorimetric assay relative to control; conditions: read-out: Activity; how it was run: as §1
ABCG2 [12] = biological target: T1, ABCG2; assay: Effect on human ABCG2 transporter preincubated for 2 mins followed by ATP addition assessed as basal ATPase activity at 2.5 uM and measured after 20 mins by colorimetric assay relative to control; conditions: read-out: Activity; how it was run: as §1

| activity at 20 min (ABCG2 [1]) | activity at 20 min, 2.5 µM (ABCG2 [2]) | EC50 [4] | activity at 20 min (ABCG2 [6]) | SMILES | further results |
| --- | --- | --- | --- | --- | --- |
| 59.2% | – | – | – | CNC(=O)C12CC1[C@@H](n1cnc3c(NC)nc(C#Cc4ccc(Cl)s4)nc31)[C@H](O)[C@@H]2O (single isomer, unassigned) | – |
| – | 111% | 16 nM | – | CNC(=O)C12CC1[C@@H](n1cnc3c(NC4CC4c4ccc(F)c(F)c4)nc(C#Cc4cccc(F)c4)nc31)[C@H](O)[C@@H]2O (single isomer, unassigned) | activity at 20 min, 10 µM (ABCG2 [3]): 46.7%; inhibition at 10 µM (ABCG2 [5]): 100% |
| 101% | – | 1420 nM | 69.9% | CNC(=O)[C@H]1O[C@@H](n2cnc3c(NCc4cccc(I)c4)nc(Cl)nc32)[C@H](O)[C@@H]1O [NAMODENOSON] | – |
| 97.5% | – | – | 92.9% | CNC(=O)C12CC1[C@@H](n1cnc3c(NCc4cccc(Cl)c4)nc(C#Cc4ccc(Cl)s4)nc31)[C@H](O)[C@@H]2O (single isomer, unassigned) | – |
| – | – | – | – | COc1ccc(CCNC2=NC(C#Cc3ccc(Cl)s3)=NC3=NC=CC32)cc1O (stereo unspecified) | activity at 20 min, 0.1 µM (ABCG2 [7]): 104%; Ki (Adenosine receptor A3): ≥ 99 nM |
| – | 74.8% | 13 nM | – | CNC(=O)C12CC1[C@@H](n1cnc3c(N[C@@H]4C[C@H]4c4ccc(F)c(F)c4)nc(C#Cc4cccc(F)c4)nc31)[C@H](O)[C@@H]2O (single isomer, unassigned) | inhibition at 10 µM (ABCG2 [5]): 97.4% |
| – | – | – | – | CNC(=O)C12CC1[C@@H](n1cnc3c(NCc4cccc(-n5cc(-c6ccc(F)c(F)c6)nn5)c4)nc(C#Cc4cc(F)cc(F)c4)nc31)[C@H](O)[C@@H]2O (single isomer, unassigned) | inhibition at 20 min, 2.5 µM (ABCG2 [8]): 44.7%; inhibition at 20 min, 10 µM (ABCG2 [9]): 49.4% |
| – | – | – | – | CNC(=O)C12CC1[C@@H](n1cnc3c(NCc4cccc(-n5cc(-c6ccc(F)c(F)c6)nn5)c4)nc(C#Cc4cc(F)c(F)c(F)c4)nc31)[C@H](O)[C@@H]2O (single isomer, unassigned) | inhibition at 20 min, 2.5 µM (ABCG2 [8]): 38.9%; inhibition at 20 min, 10 µM (ABCG2 [9]): 48.9%; IC50 [10]: 4010 nM; inhibition at 10 µM (ABCG2 [5]): 105% |
| 124% | – | – | 122% | CCCNc1nc(C#Cc2ccc(Cl)s2)nc2c1ncn2[C@@H]1O[C@H](C(=O)NC)[C@@H](O)[C@H]1O | – |
| – | 60.3% | – | – | CNC(=O)C12CC1[C@@H](n1cnc3c(NCc4cccc(Cl)c4)nc(C#Cc4ccc(F)cc4)nc31)[C@H](O)[C@@H]2O (single isomer, unassigned) | activity at 20 min, 10 µM (ABCG2 [3]): 49.3% |
| – | 51.3% | – | – | CNC(=O)C12CC1[C@@H](n1cnc3c(NCc4cccc(Cl)c4)nc(C#Cc4ccccc4)nc31)[C@H](O)[C@@H]2O (single isomer, unassigned) | activity at 20 min, 10 µM (ABCG2 [11]): ≤ 30% |
| – | – | – | – | OCC12CC1[C@@H](n1cnc3c(NCc4cccc(-n5cc(-c6ccc(F)c(F)c6)nn5)c4)nc(C#Cc4ccc(F)cc4)nc31)[C@H](O)[C@@H]2O (single isomer, unassigned) | activity at 20 min, 2.5 µM (ABCG2 [12]): ≤ 30%; activity at 20 min, 10 µM (ABCG2 [11]): ≤ 30% |
| 66.2% | – | 70 nM | 98.2% | CNC(=O)C1O[C@@H](n2cnc3c(NCc4cccc(I)c4)ncnc32)[C@H](O)[C@@H]1O (single isomer, unassigned) | – |
| 165% | – | 50 nM | 164% | Fc1ccc(C#CC2=NC3=NC=NC3C(NCc3cccc(Cl)c3)=N2)cc1F (stereo unspecified) | inhibition at 10 µM (ABCG2 [5]): 81.4%; Ki (Adenosine receptor A3): ≥ 99 nM |
| – | 49.3% | – | – | CNC(=O)C12CC1[C@@H](n1cnc3c(NCc4cccc(Cl)c4)nc(C#Cc4cccc(Cl)c4)nc31)[C@H](O)[C@@H]2O (single isomer, unassigned) | activity at 20 min, 10 µM (ABCG2 [11]): ≤ 30% |
| – | – | – | – | Clc1ccc(C#CC2=NC3=NC=NC3C(NCCc3ccccc3)=N2)s1 (stereo unspecified) | activity at 20 min, 0.1 µM (ABCG2 [7]): 80.8%; Ki (Adenosine receptor A3): ≥ 99 nM |
